The term Cmax denotes the highest concentration seen after dosing. As usually defined, the Tmax is the time from dosing to the highest level.

The target in data set [1] is Muscarinic acetylcholine receptor M3 (Rattus norvegicus) (UniProt P08483). The data set can be described thus: Positive allosteric modulation of muscarinic acetylcholine receptor M3 in Sprague-Dawley rat urinary bladder assessed as increase in 8 Hz electrical field stimulation-induced bladder contraction by measuring tension of isolated bladder contraction at 10 uM (reference value: 2.21 +/- 0.26 g). Put shortly: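 Female Sprague-Dawley rats, 9–10 weeks old. Longitudinal bladder strips (~10×2 mm) in Krebs at 37°C, gassed with 95% O2/5% CO2. EFS at 8 Hz, 10 s trains, 0.3 ms pulses, voltage set to give about half-maximal response. Drug added cumulatively at 1, 3 and 10 μM, 10 stimulations per concentration. Contraction = peak minus basal tone, averaged over the last 3 contractions and compared with pre-drug value (n=7).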
Muscarinic acetylcholine receptor M3 (Rattus norvegicus), sequence (P08483 whole entry, looked up): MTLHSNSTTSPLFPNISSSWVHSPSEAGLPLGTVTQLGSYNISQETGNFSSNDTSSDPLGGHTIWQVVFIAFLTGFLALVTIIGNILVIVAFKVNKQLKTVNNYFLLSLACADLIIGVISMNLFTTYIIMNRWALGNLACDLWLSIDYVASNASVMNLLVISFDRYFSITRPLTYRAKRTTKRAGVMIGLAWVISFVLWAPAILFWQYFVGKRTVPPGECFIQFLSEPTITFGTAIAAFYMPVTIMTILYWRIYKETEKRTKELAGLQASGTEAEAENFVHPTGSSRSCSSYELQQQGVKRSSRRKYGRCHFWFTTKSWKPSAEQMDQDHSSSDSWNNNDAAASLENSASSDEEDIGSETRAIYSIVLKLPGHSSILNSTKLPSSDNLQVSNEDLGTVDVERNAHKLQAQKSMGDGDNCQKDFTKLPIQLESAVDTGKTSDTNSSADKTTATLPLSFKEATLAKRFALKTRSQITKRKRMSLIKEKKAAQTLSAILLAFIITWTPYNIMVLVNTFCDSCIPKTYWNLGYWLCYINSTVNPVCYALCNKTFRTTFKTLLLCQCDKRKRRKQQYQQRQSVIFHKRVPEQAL

Data set [2] deals with T1, Muscarinic acetylcholine receptor M4 (Homo sapiens) (UniProt P08173).
T1 sequence (whole entry): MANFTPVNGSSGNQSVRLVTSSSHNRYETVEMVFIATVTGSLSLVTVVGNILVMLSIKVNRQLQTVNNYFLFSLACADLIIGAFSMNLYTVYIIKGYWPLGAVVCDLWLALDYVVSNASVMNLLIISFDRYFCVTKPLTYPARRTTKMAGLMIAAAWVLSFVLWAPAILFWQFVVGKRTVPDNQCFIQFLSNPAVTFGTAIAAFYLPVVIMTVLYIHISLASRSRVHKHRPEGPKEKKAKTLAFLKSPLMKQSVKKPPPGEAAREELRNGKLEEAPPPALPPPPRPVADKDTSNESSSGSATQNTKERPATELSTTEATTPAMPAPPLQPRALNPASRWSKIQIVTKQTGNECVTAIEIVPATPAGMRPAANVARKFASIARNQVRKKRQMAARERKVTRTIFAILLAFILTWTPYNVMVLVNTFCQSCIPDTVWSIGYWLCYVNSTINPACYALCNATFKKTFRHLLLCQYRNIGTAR
Nature of the data set: Positive allosteric modulation of recombinant human muscarinic acetylcholine receptor M4 expressed in CHOK1 cells coexpressing G-alpha16 assessed as increase in carbachol-induced intracellular calcium flux at 10 uM preincubated for 5 mins followed by carbachol addition by Fluo4-AM dye based FLIPR assay relative to carbachol. Format: functional, cell-based. The following applies: CHO-K1. The method in brief: (§1)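 CHO-K1 cells stably expressing human or rat M1–M5; M2 and M4 lines also co-express human Gα16. Cells loaded with 3.1 μM Fluo-4 AM in HBSS/20 mM HEPES pH 7.5/BSA/2.5 mM probenecid for ~2 h at room temperature. Test substance at 10 μM final, then carbachol (0.0024 nM–100 μM) ~5 min later; Ca2+ read by FLIPR Tetra. Fold shift = carbachol EC50 without / with test substance, from logistic fits.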

Data set [3] has as its target T2, Muscarinic acetylcholine receptor M4 (Rattus norvegicus) (UniProt P08485).
T2 sequence (whole entry): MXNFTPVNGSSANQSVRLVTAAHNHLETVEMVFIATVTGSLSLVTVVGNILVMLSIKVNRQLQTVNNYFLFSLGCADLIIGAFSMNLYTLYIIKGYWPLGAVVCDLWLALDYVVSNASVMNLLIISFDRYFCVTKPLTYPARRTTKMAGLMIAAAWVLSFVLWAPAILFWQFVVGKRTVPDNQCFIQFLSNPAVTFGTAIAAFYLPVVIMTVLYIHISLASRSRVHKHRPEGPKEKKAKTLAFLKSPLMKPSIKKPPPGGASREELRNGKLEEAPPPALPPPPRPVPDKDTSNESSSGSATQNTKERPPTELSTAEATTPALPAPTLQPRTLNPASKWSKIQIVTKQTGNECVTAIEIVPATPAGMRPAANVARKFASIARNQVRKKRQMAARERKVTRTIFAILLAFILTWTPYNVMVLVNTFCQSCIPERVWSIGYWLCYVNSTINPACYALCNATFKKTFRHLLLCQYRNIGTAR
The data set can be described thus: Positive allosteric modulation of recombinant rat muscarinic acetylcholine receptor M4 expressed in CHOK1 cells coexpressing G-alpha16 assessed as increase in carbachol-induced intracellular calcium flux at 10 uM preincubated for 5 mins followed by carbachol addition by Fluo4-AM dye based FLIPR assay relative to carbachol. Format: functional, cell-based. The following applies: CHO-K1. Put shortly: as §1

The target in data set [4] is T3, Muscarinic acetylcholine receptor M1 (Homo sapiens) (UniProt P11229).
T3 sequence (whole entry): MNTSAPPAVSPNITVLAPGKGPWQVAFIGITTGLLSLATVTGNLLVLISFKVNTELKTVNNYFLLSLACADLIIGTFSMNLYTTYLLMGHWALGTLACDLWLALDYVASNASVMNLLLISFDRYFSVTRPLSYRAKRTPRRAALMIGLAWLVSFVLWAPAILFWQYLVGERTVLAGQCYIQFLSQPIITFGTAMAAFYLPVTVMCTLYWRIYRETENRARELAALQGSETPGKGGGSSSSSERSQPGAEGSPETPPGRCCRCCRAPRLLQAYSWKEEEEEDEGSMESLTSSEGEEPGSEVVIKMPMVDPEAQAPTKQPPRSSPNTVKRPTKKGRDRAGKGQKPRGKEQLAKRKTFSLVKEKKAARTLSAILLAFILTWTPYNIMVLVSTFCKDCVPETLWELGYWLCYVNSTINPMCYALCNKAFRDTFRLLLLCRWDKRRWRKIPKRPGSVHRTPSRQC
The data set can be described thus: Positive allosteric modulation of recombinant human muscarinic acetylcholine receptor M1 expressed in CHOK1 cells assessed as increase in carbachol-induced intracellular calcium flux at 10 uM preincubated for 5 mins followed by carbachol addition by Fluo4-AM dye based FLIPR assay relative to carbachol. Format: functional, cell-based. The following applies: CHO-K1. The method in brief:
as §1
(A change in cytosolic calcium serves as a functional read-out for many receptors and channels.)

Data set [5] in a line: Cmax in Crl:CD(SD) rat at 1 mg/kg, po measured up to 24 hrs by LC-MS/MS analysis. Format: ADME, organism-based. Also on record: dose 1 mg/kg, route oral. The following applies: in vivo. Put shortly:
(§2)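 Male Crl:CD(SD) rats, 8 weeks old, food deprived (n=4); iv 0.3 mg/kg or po 1 mg/kg in DMF/propylene glycol/water for injection (1/1/8) containing 1 M NaOH (2 equivalents). Plasma sampled to 24 h, assayed by validated LC-MS/MS. Parameters from each animal by noncompartmental analysis, reported as means.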

The nature of data set [6]: Tmax in Crl:CD(SD) rat at 1 mg/kg, po measured up to 24 hrs by LC-MS/MS analysis. In kind it is ADME, organism-based. The following applies: in vivo. The method in brief:
as §2

For the compound `CC[C@@H]1CCCN1Cc1sc(NC(=O)c2cnc(N3CCC(C(=O)O)CC3)cn2)nc1-c1ccc(OC)c(C(F)(F)F)c1.Cl.Cl`, the Activity in data set [1] turned out to be 3.49 g. Besides, the results for the fold change (FC) in data set [2], in data set [3] and in data set [4] were 1, 0.7 and 2.3, respectively. Further, the concentration in data set [5] peaked (Cmax) at 85.3 ng/mL. For the same compound, the Tmax in data set [6] amounted to 18.6 min.

Values taken from ChEMBL document CHEMBL4622869, “Discovery and structure-activity relationships study of positive allosteric modulators of the M3 muscarinic acetylcholine receptor” (Bioorg Med Chem, 2020).
